Experimental data: ChEMBL document CHEMBL1275331, “Discovery of a novel 5-HT(3) antagonist/5-HT(1A) agonist 3-amino-5,6,7,8-tetrahydro-2-{4-[4-(quinolin-2-yl)piperazin-1-yl]butyl}quinazolin-4(3H)-one (TZB-30878) as an orally bioavailable agent for irritable bowel syndrome” (J Med Chem, 2010)

Legend:
[1] = molecular target: T1, 5-hydroxytryptamine receptor 1A (Homo sapiens, UniProt P08908); assay: Displacement of [3H]8-OH-DPAT from human 5HT1A receptor expressed in CHO cells by liquid scintillation counting; assay type: cell-based
T1 sequence (P08908 whole entry): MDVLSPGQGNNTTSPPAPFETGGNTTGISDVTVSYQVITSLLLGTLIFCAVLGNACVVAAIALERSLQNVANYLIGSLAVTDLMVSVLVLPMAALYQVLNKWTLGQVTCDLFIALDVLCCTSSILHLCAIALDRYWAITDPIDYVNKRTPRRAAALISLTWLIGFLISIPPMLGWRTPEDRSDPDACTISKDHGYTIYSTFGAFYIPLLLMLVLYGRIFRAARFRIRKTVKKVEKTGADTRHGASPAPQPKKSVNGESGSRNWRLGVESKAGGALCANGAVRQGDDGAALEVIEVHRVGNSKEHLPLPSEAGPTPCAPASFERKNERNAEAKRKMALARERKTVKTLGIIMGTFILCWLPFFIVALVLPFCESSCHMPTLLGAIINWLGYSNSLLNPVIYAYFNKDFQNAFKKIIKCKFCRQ
How it was run: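 CHO-cell membranes with human 5-HT1A were incubated with 0.25 nmol/L [3H]8-OH-DPAT (final) for 60 min at 27 °C. Buffer: 50 mM Tris-HCl, 10 mM MgSO4, 0.5 mM EDTA, 0.1% ascorbic acid, pH 7.4. Compound came from 270 μmol/L DMSO stock, diluted in buffer. Filtration was through GF/C presoaked in 0.3% polyethyleneimine, with two cold Tris washes. Run in duplicate or triplicate; percent inhibition of binding calculated.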

[2] = molecular target: T2, 5-hydroxytryptamine receptor 3A (Homo sapiens, UniProt P46098); assay: Displacement of [3H]BRL-43694 from human 5HT3 receptor expressed in HEK293 cells by liquid scintillation counting; assay type: cell-based
T2 sequence (P46098 whole entry): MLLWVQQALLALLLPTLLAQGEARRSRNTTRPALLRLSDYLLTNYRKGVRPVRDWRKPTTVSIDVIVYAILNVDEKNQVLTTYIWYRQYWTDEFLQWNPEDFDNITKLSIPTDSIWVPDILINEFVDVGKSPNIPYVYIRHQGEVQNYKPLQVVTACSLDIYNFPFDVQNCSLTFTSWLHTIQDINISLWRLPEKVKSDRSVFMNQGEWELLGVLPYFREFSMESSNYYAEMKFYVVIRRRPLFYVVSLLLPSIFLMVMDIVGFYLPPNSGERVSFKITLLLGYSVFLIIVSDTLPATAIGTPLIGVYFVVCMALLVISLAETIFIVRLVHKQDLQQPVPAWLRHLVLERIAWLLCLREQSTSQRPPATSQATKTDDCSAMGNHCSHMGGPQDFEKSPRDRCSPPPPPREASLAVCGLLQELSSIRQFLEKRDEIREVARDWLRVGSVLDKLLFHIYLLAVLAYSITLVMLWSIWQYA
How it was run: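 HEK-293 membranes expressing human 5-HT3 were incubated with 0.5 nmol/L [3H]BRL-43694 (final) for 60 min at 25 °C. Buffer: 50 mM Tris-HCl, 5 mM MgCl2, 1 mM EDTA, pH 7.5. Compound came from 270 μmol/L DMSO stock, diluted in buffer. Filtration was through GF/B presoaked in 0.5% polyethyleneimine, with two cold Tris washes. Run in duplicate or triplicate; percent inhibition calculated.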

[3] = Drug level in Sprague-Dawley rat blood at 3 mg/kg, po after 8 hrs by HPLC analysis; assay type: ADME, organism-based; parameters: dose 3 mg/kg, route oral; settings: whole blood, read-out: Drug uptake
How it was run: (§1)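 Total compound concentration was measured in brain and blood at 2, 4 and 8 h after a single oral 3 mg/kg dose. Brain/blood ratio was also derived. Values are mean ± SD of three rats.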

[4] = Drug level in Sprague-Dawley rat brain at 3 mg/kg, po after 8 hrs by HPLC analysis; assay type: ADME, organism-based; parameters: dose 3 mg/kg, route oral; settings: read-out: Drug uptake; how it was run: as §1
[5] = Drug level in Sprague-Dawley rat brain at 3 mg/kg, po after 4 hrs by HPLC analysis; assay type: ADME, organism-based; parameters: dose 3 mg/kg, route oral; settings: read-out: Drug uptake; how it was run: as §1
[6] = Ratio of drug level in brain to blood in Sprague-Dawley rat at 3 mg/kg, po after 8 hrs; assay type: ADME, organism-based; parameters: dose 3 mg/kg, route oral
How it was run: (§2)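 Rats dosed 3 mg/kg orally; total compound levels measured in brain and blood at 2, 4 and 8 h, brain/blood ratio derived. Mean ± SD of three rats.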

[7] = Ratio of drug level in brain to blood in Sprague-Dawley rat at 3 mg/kg, po after 4 hrs; assay type: ADME, organism-based; parameters: dose 3 mg/kg, route oral; how it was run: as §2
[8] = Drug level in Sprague-Dawley rat blood at 3 mg/kg, po after 4 hrs by HPLC analysis; assay type: ADME, organism-based; parameters: dose 3 mg/kg, route oral; settings: whole blood, read-out: Drug uptake; how it was run: as §1
[9] = Drug level in Sprague-Dawley rat brain at 3 mg/kg, po after 2 hrs by HPLC analysis; assay type: ADME, organism-based; parameters: dose 3 mg/kg, route oral; settings: read-out: Drug uptake; how it was run: as §1
[10] = Drug level in Sprague-Dawley rat blood at 3 mg/kg, po after 2 hrs by HPLC analysis; assay type: ADME, organism-based; parameters: dose 3 mg/kg, route oral; settings: whole blood, read-out: Drug uptake; how it was run: as §1
[11] = Ratio of drug level in brain to blood in Sprague-Dawley rat at 3 mg/kg, po after 2 hrs; assay type: ADME, organism-based; parameters: dose 3 mg/kg, route oral; how it was run: as §2
[12] = molecular target: T3, 5-hydroxytryptamine receptor 3A (Cavia porcellus) (UniProt O70212); assay: Inhibition of 5HT3 receptor-mediated contraction of guinea pig ileum at 1 umol/L after 20 mins relative to control; assay type: tissue-based
T3 sequence (whole entry): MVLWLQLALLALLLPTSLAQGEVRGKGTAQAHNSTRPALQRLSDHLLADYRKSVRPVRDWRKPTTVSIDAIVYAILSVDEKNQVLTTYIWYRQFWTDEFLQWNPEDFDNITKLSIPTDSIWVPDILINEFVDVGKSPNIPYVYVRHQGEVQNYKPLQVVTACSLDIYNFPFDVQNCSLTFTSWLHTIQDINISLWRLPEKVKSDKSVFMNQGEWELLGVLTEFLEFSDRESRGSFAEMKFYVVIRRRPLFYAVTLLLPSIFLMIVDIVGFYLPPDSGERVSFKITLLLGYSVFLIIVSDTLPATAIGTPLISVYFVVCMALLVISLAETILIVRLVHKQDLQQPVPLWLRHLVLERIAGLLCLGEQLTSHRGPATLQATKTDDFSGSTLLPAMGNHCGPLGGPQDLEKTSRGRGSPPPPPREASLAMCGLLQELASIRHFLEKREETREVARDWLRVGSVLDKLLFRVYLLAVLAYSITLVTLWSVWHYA
How it was run: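 Ileum strips in Tyrode solution at 37 °C, gassed 5% CO2/95% O2, isotonic contractions under 1 g load. After at least 3 stable contractions to 10 μM 2-methyl-5-HT, tissue exposed to compound or DMSO vehicle for 20 min, then 10 μM 2-methyl-5-HT re-added; contraction expressed as % inhibition of control.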

SMILES	IC50 [1] [nM]	IC50 [2] [nM]	further results
Nn1c(CN2CCN(c3ccc4ccccc4n3)CC2)nc2c(c1=O)CCCC2	> 100	86.6	–
Nn1c(CCCCN2CCN(c3ccc4ccccc4n3)CC2)nc2cccc(Cl)c2c1=O	< 10	> 100	–
Nn1c(CCCCN2CCN(c3ccc4ccccc4n3)CC2)nc2cccc(F)c2c1=O	< 10	50.6	–
Nn1c(CCCCN2CCN(c3ccc4ccccc4n3)CC2)nc2cc(Cl)ccc2c1=O	18	> 100	–
Nn1c(CCCCN2CCN(c3ccc4ccccc4n3)CC2)nc2c(Cl)cccc2c1=O	< 10	83.1	–
O=c1[nH]c(SCCCN2CCN(c3ccc4ccccc4n3)CC2)nc2sc3c(c12)CCCC3	> 100	44.2	–
Cc1cccc2c(=O)n(N)c(CCCCN3CCN(c4ccc5ccccc5n4)CC3)nc12	< 10	15.6	–
Cc1cccc2nc(CCCCN3CCN(c4ccc5ccccc5n4)CC3)n(N)c(=O)c12	13.5	> 100	–
CC1CCc2c(nc(CCCCN3CCN(c4ccc5ccccc5n4)CC3)n(N)c2=O)C1 (stereo not drawn)	< 10	97.9	–
Nn1c(CCCCCN2CCN(c3ccc4ccccc4n3)CC2)nc2c(c1=O)CCCC2	7.6	> 100	–
Nn1c(SCCCN2CCN(c3ccc4ccccc4n3)CC2)nc2ncccc2c1=O	< 1	64.8	–
CC1CCc2nc(CCCCN3CCN(c4ccc5ccccc5n4)CC3)n(N)c(=O)c2C1 (stereo not drawn)	< 10	48.3	–
Nn1c(CCCCN2CCN(c3ccc4ccc(O)cc4n3)CC2)nc2c(c1=O)CCCC2	46.6	55.2	–
Nn1c(SCCCN2CCN(c3ccc4ccccc4n3)CC2)nc2cc([N+](=O)[O-])ccc2c1=O	1.3	> 100	–
Nn1c(SCCCN2CCN(c3ccc4ccccc4n3)CC2)nc2sc3c(c2c1=O)CCCC3	< 10	41.4	–
Cc1ccc2nc(CCCCN3CCN(c4ccc5ccccc5n4)CC3)n(N)c(=O)c2c1	< 10	45.6	–
Cc1sc2nc(CCCCN3CCN(c4ccc5ccccc5n4)CC3)n(N)c(=O)c2c1C	< 10	26.7	–
Cc1sc2nc(SCCCN3CCN(c4ccc5c(n4)CCCC5)CC3)n(N)c(=O)c2c1C	6.1	> 100	–
Cc1sc2nc(SCCCN3CCN(c4cc(C)c5ccccc5n4)CC3)n(N)c(=O)c2c1C	4.3	50.5	–
Cc1cc2ccccc2nc1N1CCN(CCCCc2nc3c(c(=O)n2N)CCCC3)CC1	96	> 100	–
Nn1c(CCCN2CCN(c3ccc4ccccc4n3)CC2)nc2c(c1=O)CCCC2	90.4	> 100	–
Nn1c(CCCCN2CCN(c3ccc4cc(O)ccc4n3)CC2)nc2c(c1=O)CCCC2	59.3	> 100	–

SMILES	IC50 [1] [nM]	IC50 [2] [nM]	further results
Nn1c(SCCCN2CCN(c3ccc4ccccc4n3)CC2)nc2cccnc2c1=O	< 1	61	–
Nn1c(CCCCN2CCN(c3nc4ccccc4cc3O)CC2)nc2c(c1=O)CCCC2	96.4	52.6	–
Nn1c(SCCCN2CCN(c3ccc4ccccc4n3)CC2)nc2sc3c(c2c1=O)CCNC3	5.2	100	–
Nn1c(CCCCN2CCN(c3ccc4ccccc4n3)CC2)nc2c(c1=O)CC(O)CC2 (stereo not drawn)	< 10	46.5	–
Nn1c(SCCCN2CCN(c3ccc4ccccc4n3)CC2)nc2ccccc2c1=O	24.4	69.9	–
Cc1sc2nc(SCCCN3CCN(c4nc5ccccc5nc4-c4ccccc4)CC3)n(N)c(=O)c2c1C	> 100	> 100	–
O=c1[nH]c(CCCCN2CCN(c3ccc4ccccc4n3)CC2)nc2c1CCCC2	6.2	24.6	–
Cc1sc2nc(SCCCN3CCN(c4ccccn4)CC3)n(N)c(=O)c2c1C	4.2	> 100	–
Nn1c(CCCCN2CCN(c3ccc4ccccc4n3)CC2)nc2ccc(Cl)cc2c1=O	< 10	> 100	–
Cc1c(N2CCN(CCCCc3nc4c(c(=O)n3N)CCCC4)CC2)nc2ccccc2c1C	64.6	> 100	–
CC(=O)N1CCc2c(sc3nc(CCCCN4CCN(c5ccc6ccccc6n5)CC4)n(N)c(=O)c23)C1	< 10	22.1	concentration at 8 h [3]: 43.7 nM; concentration at 8 h [4]: 13.4 nM; concentration at 4 h [5]: 19.5 nM; Kp at 8 h [6]: 0.307; Kp at 4 h [7]: 0.355; concentration at 4 h [8]: 55.8 nM; concentration at 2 h [9]: 15.1 nM; concentration at 2 h [10]: 51 nM; Kp at 2 h [11]: 0.294
Cc1sc2nc(SCCCN3CCN(c4ccc5ccccc5n4)CC3)[nH]c(=O)c2c1C	> 100	> 100	–
Nn1c(CCCCN2CCN(c3nc4ccccc4c4c3CCCC4)CC2)nc2c(c1=O)CCCC2	> 100	> 100	–
Cc1sc2nc(SCCCN3CCN(c4nc5ccccc5c5ccccc45)CC3)n(N)c(=O)c2c1C	55.4	> 100	–
Nn1c(CCN2CCN(c3ccc4ccccc4n3)CC2)nc2c(c1=O)CCCC2	> 100	> 100	–
Nn1c(CCCCN2CCN(c3ccc4ccccc4n3)CC2)nc2c(c1=O)CCC2	< 1	62.1	–
Nn1c(CCCCN2CCN(c3ccc4ccccc4n3)CC2)nc2cc(F)ccc2c1=O	< 10	> 100	–
Nn1c(CCCCN2CCN(c3nc4ccccc4c4c3CCC4)CC2)nc2c(c1=O)CCCC2	62.3	> 100	–
Cc1sc2nc(SCCCN3CCN(c4nc5ccccc5s4)CC3)n(N)c(=O)c2c1C	66.6	87.6	–
Cc1sc2nc(SCCCN3CCN(c4ccc5ccccc5n4)CC3)n(N)c(=O)c2c1C	36.4	48.4	inhibition [12]: 41.9%
Nn1c(CCCCN2CCN(c3ccc4ccccc4n3)CC2)nc2ccc(F)cc2c1=O	< 10	99.4	–
Nn1c(CCCCN2CCN(c3ccc4ccccc4n3)CC2)nc2c(c1=O)CCCCC2	< 10	84.8	–
